Converted amounts (≈) assume the structure as drawn.
Key:
[1] = tested on: Escherichia coli; experiment: Antimicrobial activity against the strain of Escherichia coli(ATCC 9637); format: functional
In short: (§1)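 Agar dilution MIC on minimal agar Davis medium with 0.1% yeast extract and 0.1% casamino acids containing compound at 200 to 0.2 μg/mL (twofold steps). Cells at 10⁵ cfu/mL were loop-applied to the surface and incubated 24 h at 37 °C. Plates were read visually; MIC is the lowest concentration giving complete growth inhibition.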

[2] = tested on: Staphylococcus aureus; experiment: Antimicrobial activity against the strain of Staphylococcus aureus (209P); format: functional; in short: as §1
[3] = tested on: Candida albicans; experiment: Antimicrobial activity against the strain of Candida albicans(AMB 25); format: functional
In short: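 MIC by serial twofold dilution, 200 to 0.2 μg/mL, in YNB with 1% glucose. The inoculum was 10⁴ cfu/mL of an overnight culture grown in the same medium, incubated 48 h at 30 °C. Growth was read turbidimetrically; MIC is the lowest concentration giving complete growth inhibition.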

[4] = tested on: Shigella sonnei; experiment: Antimicrobial activity against the strain of Shigella sonnei(433); format: functional; in short: as §1
[5] = tested on: Bacillus pumilus; experiment: Antimicrobial activity against the strain of Bacillus pumilus(1697); format: functional; in short: as §1
[6] = tested on: Bacillus pumilus; experiment: Antibacterial activity against Bacillus pumilus CCM 1697 strain in medium*after incorporation of 10 nmol of GlcNAc antagonist per disk.
[7] = tested on: Shigella sonnei; experiment: Antibacterial activity against Shigella sonnei 433 strain in medium after incorporation of 10 nmol of GlcNAc antagonist per disk.
[8] = tested on: Bacillus pumilus; experiment: Antibacterial activity against Bacillus pumilus CCM 1697 strain in medium after incorporation of 10 nmol of Met-Val dipeptide antagonist per disk.
[9] = tested on: Bacillus pumilus; experiment: Antibacterial activity against Bacillus pumilus CCM 1697 strain in medium after incorporation of 10 nmol of Leu-Met dipeptide antagonist per disk.
[10] = tested on: Shigella sonnei; experiment: Antibacterial activity against Shigella sonnei 433 strain in medium after incorporation of 10 nmol of Leu-Met dipeptide antagonist per disk.
[11] = tested on: Shigella sonnei; experiment: Antibacterial activity against Shigella sonnei 433 strain in medium after incorporation of 10 nmol of Met-Val dipeptide antagonist per disk.
[12] = tested on: Candida albicans; experiment: Antifungal activity against Candida albicans ATCC 26278 strain in medium after incorporation of 10 nmol of Leu-Met dipeptide antagonist per disk.; format: functional
In short: (§2)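 Disk diffusion with the antagonist (GlcNAc or dipeptide) applied to the same 6.35-mm disk as the FMDP dipeptide. Base layer is YNB with 1% glucose and 1% agar, seeded with 10⁴ cfu/mL C. albicans from an overnight Sabouraud culture. Peptides were dissolved in water. Inhibition zones were measured after 48 h at 30 °C.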

[13] = tested on: Candida albicans; experiment: Antifungal activity against Candida albicans ATCC 26278 strain in medium after incorporation of 10 nmol of Met-Val dipeptide antagonist per disk.; format: functional; in short: as §2
[14] = tested on: Candida albicans; experiment: Antifungal activity against Candida albicans ATCC 26278 strain in YNB medium after incorporation of 10 ug per disk.; format: functional
In short: (§3)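 C. albicans disk diffusion. YNB medium with 1% glucose and 1% agar was seeded with 10⁴ cfu/mL cells from an overnight Sabouraud culture and poured into dishes. Water-dissolved peptide was loaded onto 6.35-mm paper disks, which were placed on the agar. Zones of inhibition were measured after 48 h at 30 °C.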

[15] = tested on: Candida albicans; experiment: Antifungal activity against Candida albicans ATCC 26278 strain in YNB medium after incorporation of 20 ug per disk.; format: functional; in short: as §3
[16] = tested on: Candida albicans; experiment: Antifungal activity against Candida albicans ATCC 26278 strain in medium after incorporation of 10 nmol of GlcNAc antagonist per disk.; format: functional; in short: as §2
[17] = tested on: Candida albicans; experiment: Activity against Candida albicans ATCC 26278 strain in YNB medium after incorporation of 20 ug per disk expressed as zone size; format: functional; in short: as §3
[18] = tested on: Candida albicans; experiment: Activity against Candida albicans ATCC 26278 strain in YNB medium after incorporation of 10 ug per disk expressed as zone size; format: functional; in short: as §3

| Structure (SMILES) | MIC [1] | MIC [2] | MIC [3] | MIC [4] | MIC [5] | other results |
| --- | --- | --- | --- | --- | --- | --- |
| COC(=O)/C=C/C(=O)NC[C@@H](NC(=O)[C@@H](N)CCCCN)C(=O)O | > 200 µg/mL | > 200 µg/mL | > 200 µg/mL | > 200 µg/mL | 100 µg/mL (≈ 290 µM) |  |
| COC(=O)/C=C/C(=O)NC[C@@H](N)C(=O)N[C@@H](Cc1ccccc1)C(=O)O | > 200 µg/mL | > 200 µg/mL | 1.56 µg/mL (≈ 4.29 µM) | > 200 µg/mL | > 200 µg/mL |  |
| COC(=O)/C=C/C(=O)NC[C@@H](N)C(=O)O | > 200 µg/mL | > 200 µg/mL | > 200 µg/mL | > 200 µg/mL | > 200 µg/mL |  |
| COC(=O)/C=C/C(=O)NC[C@@H](NC(=O)[C@H](C)N)C(=O)O | 100 µg/mL (≈ 348 µM) | 50 µg/mL (≈ 174 µM) | 0.8 µg/mL (≈ 2.78 µM) | 3.12 µg/mL (≈ 10.9 µM) | 1.56 µg/mL (≈ 5.43 µM) |  |
| COC(=O)/C=C/C(=O)NC[C@@H](N)C(=O)NCC(=O)O | > 200 µg/mL | > 200 µg/mL | > 200 µg/mL | > 200 µg/mL | > 200 µg/mL |  |
| COC(=O)/C=C/C(=O)NC[C@@H](NC(=O)[C@@H](N)Cc1ccccc1)C(=O)O | > 200 µg/mL | 100 µg/mL (≈ 275 µM) | 12.5 µg/mL (≈ 34.4 µM) | 12.5 µg/mL (≈ 34.4 µM) | 6.25 µg/mL (≈ 17.2 µM) |  |
| COC(=O)/C=C/C(=O)NC[C@@H](N)C(=O)N[C@H](C(=O)O)C(C)C | > 200 µg/mL | 100 µg/mL (≈ 317 µM) | 6.25 µg/mL (≈ 19.8 µM) | > 200 µg/mL | > 200 µg/mL |  |
| CCC[C@H](NC(=O)[C@H](N)CNC(=O)/C=C/C(=O)OC)C(=O)O | > 200 µg/mL | 100 µg/mL (≈ 317 µM) | 6.25 µg/mL (≈ 19.8 µM) | > 200 µg/mL | > 200 µg/mL |  |
| COC(=O)/C=C/C(=O)NC[C@@H](NC(=O)[C@@H](N)Cc1ccc(O)cc1)C(=O)O | > 200 µg/mL | 100 µg/mL (≈ 264 µM) | 50 µg/mL (≈ 132 µM) | 25 µg/mL (≈ 65.9 µM) | 12.5 µg/mL (≈ 32.9 µM) |  |
| CCCC[C@H](N)C(=O)N[C@H](CNC(=O)/C=C/C(=O)OC)C(=O)O | 100 µg/mL (≈ 304 µM) | 25 µg/mL (≈ 75.9 µM) | 0.8 µg/mL (≈ 2.43 µM) | 3.12 µg/mL (≈ 9.47 µM) | 0.4 µg/mL (≈ 1.21 µM) | Zone size [6]: 0 mm; Zone size [7]: 0 mm; Zone size [8]: 0 mm; Zone size [9]: 0 mm; Zone size [10]: 11 mm; Zone size [11]: 10 mm |
| COC(=O)/C=C/C(=O)NC[C@@H](N)C(=O)N[C@@H](Cc1ccc(O)cc1)C(=O)O | > 200 µg/mL | > 200 µg/mL | 25 µg/mL (≈ 65.9 µM) | > 200 µg/mL | > 200 µg/mL |  |
| COC(=O)/C=C/C(=O)NC[C@@H](N)C(=O)N[C@@H](C)C(=O)O | > 200 µg/mL | > 200 µg/mL | 3.12 µg/mL (≈ 10.9 µM) | > 200 µg/mL | > 200 µg/mL |  |
| COC(=O)/C=C/C(=O)NC[C@@H](NC(=O)[C@@H](N)C(C)C)C(=O)O | 100 µg/mL (≈ 317 µM) | 12.5 µg/mL (≈ 39.6 µM) | 1.56 µg/mL (≈ 4.95 µM) | 1.56 µg/mL (≈ 4.95 µM) | 0.8 µg/mL (≈ 2.54 µM) |  |
| COC(=O)/C=C/C(=O)NC[C@@H](NC(=O)CN)C(=O)O | > 100 µg/mL | > 200 µg/mL | 12.5 µg/mL (≈ 45.7 µM) | 50 µg/mL (≈ 183 µM) | 25 µg/mL (≈ 91.5 µM) |  |
| COC(=O)/C=C/C(=O)NC[C@@H](NC(=O)[C@@H](N)CCSC)C(=O)O | 100 µg/mL (≈ 288 µM) | 50 µg/mL (≈ 144 µM) | 0.8 µg/mL (≈ 2.3 µM) | 3.12 µg/mL (≈ 8.98 µM) | 3.12 µg/mL (≈ 8.98 µM) |  |
| COC(=O)/C=C/C(=O)NC[C@@H](N)C(=O)N[C@@H](CCSC)C(=O)O | > 200 µg/mL | > 200 µg/mL | 1.56 µg/mL (≈ 4.49 µM) | > 200 µg/mL | > 200 µg/mL | Zone size [12]: 0 mm; Zone size [13]: 0 mm; Zone size [14]: 31 mm; Zone size [15]: 35 mm; Zone size [16]: 0 mm |
| COC(=O)/C=C/C(=O)NC[C@@H](N)C(=O)N[C@@H](CC(C)C)C(=O)O | > 200 µg/mL | 100 µg/mL (≈ 304 µM) | 3.12 µg/mL (≈ 9.47 µM) | > 200 µg/mL | > 200 µg/mL |  |
| COC(=O)/C=C/C(=O)NC[C@@H](N)C(=O)N[C@H](CNC(=O)/C=C/C(=O)OC)C(=O)O | > 200 µg/mL | > 200 µg/mL | > 200 µg/mL | > 200 µg/mL | > 200 µg/mL |  |
| Nc1nc(=O)[nH]cc1F [FLUCYTOSINE] |  |  |  |  |  | Zone size [14]: 35 mm; Zone size [15]: 39 mm |
| Clc1ccccc1C(c1ccccc1)(c1ccccc1)n1ccnc1 [CLOTRIMAZOLE] |  |  |  |  |  | Zone size [14]: 17 mm; Zone size [15]: 21 mm |
| C[C@@H]([C@H](N)C(=O)N[C@H](C(=O)O)[C@H]1O[C@@H](n2ccc(=O)[nH]c2=O)[C@H](O)[C@@H]1O)[C@H](O)c1ccc(O)cn1.C[C@@H]([C@H](N)C(=O)N[C@H](C(=O)O)[C@H]1O[C@H](n2cc(C=O)nc2O)[C@H](O)[C@@H]1O)[C@H](O)c1ccc(O)cn1 |  |  |  |  |  | Zone size [17]: 28 mm; Zone size [18]: 25 mm |
| COC(=O)/C=C/C(=O)NC[C@@H](NC(=O)[C@@H](N)CC(C)C)C(=O)O | 100 µg/mL (≈ 304 µM) | 12.5 µg/mL (≈ 38 µM) | 0.8 µg/mL (≈ 2.43 µM) | 1.56 µg/mL (≈ 4.74 µM) | 1.56 µg/mL (≈ 4.74 µM) | Zone size [12]: 0 mm; Zone size [13]: 0 mm; Zone size [14]: 39 mm; Zone size [15]: 41 mm; Zone size [16]: 0 mm |
| CCC[C@H](N)C(=O)N[C@H](CNC(=O)/C=C/C(=O)OC)C(=O)O | 100 µg/mL (≈ 317 µM) | 12.5 µg/mL (≈ 39.6 µM) | 0.4 µg/mL (≈ 1.27 µM) | 3.12 µg/mL (≈ 9.89 µM) | 0.4 µg/mL (≈ 1.27 µM) | Zone size [14]: 40 mm; Zone size [15]: 42 mm |
| Clc1ccc(COC(Cn2ccnc2)c2ccc(Cl)cc2Cl)c(Cl)c1 (stereo unspecified) [MICONAZOLE] |  |  |  |  |  | Zone size [17]: 32 mm; Zone size [18]: 27 mm |

From ChEMBL document CHEMBL1123602, “Synthesis and biological properties of N3-(4-methoxyfumaroyl)-L-2,3-diaminopropanoic acid dipeptides, a novel group of antimicrobial agents” (1987)
